Reference: ChEMBL document CHEMBL4513216, “Probing the Open Global Health Chemical Diversity Library for Multistage-Active Starting Points for Next-Generation Antimalarials” (ACS Infect Dis, 2020)

experiment: Toxicity liver stage against HepG2, at 10uM; format: cell-based; set-up: test concentration 10 uM, cell line HepG2-A16-CD81EGFP; conditions: human, HepG2-A16-CD81EGFP cells; read-out: INHIBITION
In short: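 Uninfected HepG2-A16-CD81EGFP cells, 3 × 10^3 per well, 1536-well, plated on prespotted compound at 10 μM final, parasite-free screening media added to match infected plates; puromycin 10 μM positive, DMSO 0.5% negative; run in parallel with 48 h PbLuc assay at 37 °C, 5% CO2; viability by CellTiter-Glo luminescence, normalized to controls.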

**Q.** For `CN(CC(=O)NC(C)(C)C)C(=O)c1cccn1CCc1ccccc1`, which cytotoxicity at 10 µM is on record?
**A.** 6.1%

**Q.** For `Cc1noc(C)c1CCC(=O)N1CCCN(Cc2cccs2)CC1`, which cytotoxicity at 10 µM is on record?
**A.** -3.39%

**Q.** For `O=C(C1CCOCC1)N1CC[C@@H](N2CCOCC2)[C@@H]1Cc1ccccc1`, which cytotoxicity at 10 µM is on record?
**A.** -77.2%

**Q.** With `CN(C)CCCNC(=O)c1ccccc1NC(=O)c1cc(Cl)ccc1Cl` as the compound, how does the cytotoxicity at 10 µM read?
**A.** -17%

**Q.** With `O=C([C@H]1CCS(=O)(=O)[C@@H]2CN(Cc3ccc(F)cc3)C[C@H]12)N1CCCC1` as the compound, how does the cytotoxicity at 10 µM read?
**A.** 2.96%

**Q.** For `COc1ccc(NC2CCCN(Cc3cnc(N(C)C)s3)C2)cc1` (centres undefined), which cytotoxicity at 10 µM is on record?
**A.** 0.88%

**Q.** With `O=C(c1cc(F)ccc1O)N1CCN(C2CCSC2)CC1` (centres undefined) as the compound, how does the cytotoxicity at 10 µM read?
**A.** 0.773%

**Q.** For `CCS(=O)(=O)N(C)C1CCN(C(=O)c2cc(C)cc(C)c2)CC1`, which cytotoxicity at 10 µM is on record?
**A.** 11.5%

**Q.** For `O=C(NCC1CCCN1CCc1ccccc1)NCC1(O)CCC1` (centres undefined), which cytotoxicity at 10 µM is on record?
**A.** -3.06%

**Q.** With `Cc1ccc(CNC(=O)N2CCN(S(C)(=O)=O)CC2)n1C` as the compound, how does the cytotoxicity at 10 µM read?
**A.** 2.22%

**Q.** Which cytotoxicity at 10 µM does the source give for `CCOc1ccc(CC(=O)N2C[C@H](C3CC3)[C@@H](N)C2)cc1` here?
**A.** -7.76%

**Q.** With `CCCN1CCCN(S(=O)(=O)c2cnc3onc(C)c3c2)CC1` as the compound, how does the cytotoxicity at 10 µM read?
**A.** 1.71%

**Q.** With `CCC(CNC(=O)c1ccccn1)N1CCc2ccccc2C1` (centres undefined) as the compound, how does the cytotoxicity at 10 µM read?
**A.** 1.02%

**Q.** Which cytotoxicity at 10 µM does the source give for `COCCN1CCC2(CC1)CC(Nc1ccc(C)nn1)CO2` (centres undefined) here?
**A.** -0.818%

**Q.** For `CNC(=O)c1cnn2c(C3CCCN3C)ccnc12` (centres undefined), which cytotoxicity at 10 µM is on record?
**A.** 3.74%

**Q.** With `O=C(C1CCCO1)N1CCC2(CC1)COCCN(Cc1ccncc1)C2` (centres undefined) as the compound, how does the cytotoxicity at 10 µM read?
**A.** -81.1%

**Q.** For `CCN(CC)C1CCN(C(=O)c2cc3cc(C)cc(C)c3nc2C)CC1`, which cytotoxicity at 10 µM is on record?
**A.** 0.199%

**Q.** With `CC(C)c1nc(-c2ccc(=O)[nH]n2)n(-c2ccc3c(c2)OCO3)n1` as the compound, how does the cytotoxicity at 10 µM read?
**A.** 6.46%

**Q.** Which cytotoxicity at 10 µM does the source give for `CNC(=O)[C@H]1C[C@H]2OCC[C@H]2N(CC2CCOCC2)C1` here?
**A.** 6.46%

**Q.** With `CN1CCC(N(Cc2ccccc2F)C(=O)NCc2ccncc2)CC1` as the compound, how does the cytotoxicity at 10 µM read?
**A.** -2.14%

**Q.** With `COCCC(=O)N1CCC2(CCN(Cc3ccc(C)cc3)CC2)C1` as the compound, how does the cytotoxicity at 10 µM read?
**A.** -74.4%

**Q.** With `COc1ccc(CN(C)C(=O)CN2CC(n3cc(C)cn3)C2)cc1F` as the compound, how does the cytotoxicity at 10 µM read?
**A.** 1.59%

**Q.** With `CC(C)CN1CCC2(CCN(Cc3nccs3)CC2)C1=O` as the compound, how does the cytotoxicity at 10 µM read?
**A.** -5.77%

**Q.** Which cytotoxicity at 10 µM does the source give for `NC(=O)C1CCC(NC(=O)COc2ccc(Cl)c(Cl)c2)CC1` (centres undefined) here?
**A.** -12.5%

**Q.** For `Cn1cc(CNCC2Cn3nnc(-c4ccccc4)c3CO2)cn1` (centres undefined), which cytotoxicity at 10 µM is on record?
**A.** -4.66%

**Q.** Which cytotoxicity at 10 µM does the source give for `c1ccc(-n2cc(CNCC3CCCN3c3cccnn3)nn2)cc1` (centres undefined) here?
**A.** -1.47%

**Q.** Which cytotoxicity at 10 µM does the source give for `COc1ccc2nc3n(c2c1)[C@@H](CNC(=O)c1cncnc1)COC3` here?
**A.** 0.488%

**Q.** With `O=C1C[C@H]2[C@H](CCN2Cc2ccccn2)N1CC1CC1` as the compound, how does the cytotoxicity at 10 µM read?
**A.** 5.8%

**Q.** Which cytotoxicity at 10 µM does the source give for `Cc1cc2c(=O)n3c(nc2s1)CCN(C(=O)c1ccn(C)n1)CC3` here?
**A.** -9.68%

**Q.** With `COc1cccc(S(=O)(=O)Cc2cc(C)on2)c1` as the compound, how does the cytotoxicity at 10 µM read?
**A.** 4.03%

**Q.** Which cytotoxicity at 10 µM does the source give for `CCOc1ccc(NC2CCN(C)C2=O)cn1` (centres undefined) here?
**A.** -3.7%

**Q.** Which cytotoxicity at 10 µM does the source give for `Cc1c[nH]nc1C1CCCN1Cc1ncc[nH]1` (centres undefined) here?
**A.** 4.99%

**Q.** For `O=C(Nc1ccc(F)cc1-c1nc(C2CC2)no1)N1CC[C@@H](O)C1`, which cytotoxicity at 10 µM is on record?
**A.** -1.54%

**Q.** With `Brc1ccc(CNCc2nnc3n2CCC3)s1` as the compound, how does the cytotoxicity at 10 µM read?
**A.** -4.2%

**Q.** With `Cc1noc(CNC(=O)NCCOc2ccc(Cl)cc2)n1` as the compound, how does the cytotoxicity at 10 µM read?
**A.** 1.92%

**Q.** With `c1cncc(CNC2CCc3ncnn3C2)c1` (centres undefined) as the compound, how does the cytotoxicity at 10 µM read?
**A.** -7.91%

**Q.** Which cytotoxicity at 10 µM does the source give for `CC(C)Cc1noc(CN2CCN(CCOc3ccc(Cl)cc3)CC2)n1` here?
**A.** 24%

**Q.** For `O=C(Cc1ccsc1)N1C[C@@H]2COC[C@]2(COCc2cccnc2)C1`, which cytotoxicity at 10 µM is on record?
**A.** 2.98%

**Q.** Which cytotoxicity at 10 µM does the source give for `N[C@@H]1c2ccccc2C2(CCN(C(=O)c3ccc(Cl)cn3)CC2)[C@H]1O` here?
**A.** -2.21%

**Q.** With `COCCN1C[C@H](NC(=O)CCC(F)(F)F)[C@@H](C(C)C)C1` as the compound, how does the cytotoxicity at 10 µM read?
**A.** 5.25%

**Q.** For `CCc1n[nH]c(C(=O)N2CCC3(CCCN(CCOC)C3=O)C2)c1C` (centres undefined), which cytotoxicity at 10 µM is on record?
**A.** 6.38%

**Q.** Which cytotoxicity at 10 µM does the source give for `CN(C)CCCNC(=O)c1cnc(Cc2ccc(F)cc2)s1` here?
**A.** 3.47%

**Q.** For `O=C1COc2ccc(C(=O)N3CCCC(n4ccnc4)C3)cc2N1` (centres undefined), which cytotoxicity at 10 µM is on record?
**A.** -13.5%

**Q.** Which cytotoxicity at 10 µM does the source give for `Cc1noc(C(C)N2CCN(CC(=O)N3CCCC3)CC2)n1` (centres undefined) here?
**A.** 0.678%

**Q.** With `Cc1cc(CN2CC[C@H]3C(=O)N(c4ccsc4)CCO[C@H]3C2)no1` as the compound, how does the cytotoxicity at 10 µM read?
**A.** -69.2%

**Q.** Which cytotoxicity at 10 µM does the source give for `Cc1nc(CCCNC(=O)C2CC(=O)N(C3CC3)C2)sc1C` (centres undefined) here?
**A.** -12.9%

**Q.** Which cytotoxicity at 10 µM does the source give for `c1ccc(-c2cc(CNCCCC3CCOC3)c3nnnn3c2)cc1` (centres undefined) here?
**A.** -22.3%

**Q.** Which cytotoxicity at 10 µM does the source give for `Cc1ccc(N2CC3(CCN(Cc4nccn4C)C3)CC2=O)s1` (centres undefined) here?
**A.** -81.9%

**Q.** With `CCS(=O)(=O)N1CC[C@@H]2[C@H]1CCC(=O)N2CCOC` as the compound, how does the cytotoxicity at 10 µM read?
**A.** -104%

**Q.** For `O=C(NCC1CCSCC1)N(CCCO)C1CCc2ccccc21` (centres undefined), which cytotoxicity at 10 µM is on record?
**A.** 5.77%

**Q.** With `O=C(NC1CCNCC1)C1(N2CCCCC2)Cc2ccccc2C1` as the compound, how does the cytotoxicity at 10 µM read?
**A.** -5.47%

**Q.** Which cytotoxicity at 10 µM does the source give for `CCN(Cc1cc(F)ccc1Cl)C1CCS(=O)(=O)C1` (centres undefined) here?
**A.** 5.29%

**Q.** Which cytotoxicity at 10 µM does the source give for `Cc1cc(NC(=O)CCN2CCn3c(C)nnc3C2)no1` here?
**A.** 6.69%

**Q.** With `O=S(=O)(Cc1ccccc1F)Cc1nnnn1C1CC1` as the compound, how does the cytotoxicity at 10 µM read?
**A.** -16.5%
